From ChEMBL document CHEMBL3091432, “(S)-4-Trimethylsilyl-3-butyn-2-ol as an auxiliary for stereocontrolled synthesis of salinosporamide analogs with modifications at positions C2 and C5” (Bioorg Med Chem Lett, 2013)
Calls of active or inactive are those of the source. The rule behind the calls is not given here.

Columns and labels:
[1] = biological target: T1, Proteasome Macropain subunit MB1 (Homo sapiens) (UniProt P28074); experiment: Inhibition of human 20S proteasome beta 5 subunit assessed as non-cyclized product formation after 5 to 10 mins by ESI-TOF analysis
T1 sequence (whole entry): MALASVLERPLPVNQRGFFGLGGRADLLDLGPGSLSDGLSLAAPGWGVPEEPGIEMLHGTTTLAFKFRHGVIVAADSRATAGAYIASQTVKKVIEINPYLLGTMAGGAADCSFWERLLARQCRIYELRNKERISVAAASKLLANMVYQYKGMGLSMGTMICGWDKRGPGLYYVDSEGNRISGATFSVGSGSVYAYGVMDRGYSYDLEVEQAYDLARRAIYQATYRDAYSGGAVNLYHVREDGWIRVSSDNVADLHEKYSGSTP
Procedure, shortened: (§1)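 Purified human 20S proteasome (1.4 μM) incubated at 23 °C with a 10-fold molar excess of inhibitor in pH 7.5 buffer (10 mM Tris/HCl, 1 mM EDTA, 1 mM DTT, <1% DMSO) for varying times. Reactions stopped by denaturing quench, desalted on C4 tips, eluted with 70:30:0.1 acetonitrile–water–formic acid, then analysed by mass spectrometry to follow each step of subunit modification.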

[2] = biological target: T1, Proteasome Macropain subunit MB1 (Homo sapiens); experiment: Inhibition of human 20S proteasome beta 5 subunit assessed as non-cyclized product formation after 5 to 10 mins by FT-MS analysis; procedure, shortened: as §1
[3] = biological target: T1, Proteasome Macropain subunit MB1 (Homo sapiens); experiment: Inhibition of human 20S proteasome beta 5 subunit assessed as cyclized acylated protein adduct formation after <20 mins by FT-MS analysis; procedure, shortened: as §1
[4] = biological target: T1, Proteasome Macropain subunit MB1 (Homo sapiens); experiment: Inhibition of human 20S proteasome beta 5 subunit assessed as cyclized acylated protein adduct formation after <20 mins by ESI-TOF analysis; procedure, shortened: as §1
[5] = biological target: T2, Proteasome Macropain subunit MB1 (Homo sapiens, UniProt P28074); experiment: Inhibition of chymotrypsin like activity of human 20S proteasome after 1 hr by luminescence assay
T2 sequence (P28074 whole entry): T1 sequence (whole entry)

[6] = biological target: T2, Proteasome Macropain subunit MB1; experiment: Inhibition of chymotrypsin like activity of 20S proteasome in HEK293 cells after 24 hrs by microscopic analysis; assay type: cell-based
Procedure, shortened: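 Image-based screen in a stably transfected HEK cell line expressing a GFP-tagged proteasomal substrate. Proteasomal inhibition is read out by cellular fluorescence.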

[7] = biological target: T1, Proteasome Macropain subunit MB1 (Homo sapiens); experiment: Inhibition of human 20S proteasome beta 5 subunit assessed as hydrolysis of non-cyclized product after 48 hrs by ESI-TOF analysis; procedure, shortened: as §1
[8] = biological target: T1, Proteasome Macropain subunit MB1 (Homo sapiens); experiment: Inhibition of human 20S proteasome beta 5 subunit assessed as cyclized acylated protein adduct formation after 48 hrs by FT-MS analysis; procedure, shortened: as §1
[9] = biological target: T1, Proteasome Macropain subunit MB1 (Homo sapiens); experiment: Inhibition of human 20S proteasome beta 5 subunit assessed as hydrolysis of non-cyclized product after 48 hrs by FT-MS analysis; procedure, shortened: as §1
[10] = biological target: T1, Proteasome Macropain subunit MB1 (Homo sapiens); experiment: Inhibition of human 20S proteasome beta 5 subunit assessed as cyclized acylated protein adduct formation after 48 hrs by ESI-TOF analysis; procedure, shortened: as §1

IC50 [5]	SMILES	inhibition [1]	inhibition [2]	inhibition [3]	inhibition [4]	EC50 [6]	inhibition [7]	inhibition [8]	inhibition [9]	inhibition [10]
330 nM	C[C@@]12OC(=O)[C@]1([C@@H](O)C1CCCCC1)NC(=O)[C@@H]2CC=O	–	–	–	–	–	–	–	–	–
28 nM	C[C@@]12OC(=O)[C@]1([C@@H](O)C1CC1)NC(=O)[C@@H]2CCCl	–	–	–	–	360 nM	–	–	–	–
500 nM	C[C@@]12OC(=O)[C@]1([C@@H](O)Cc1ccccc1)NC(=O)[C@@H]2CCCl	–	–	–	–	332 nM	–	–	–	–
500 nM	COC(=O)C[C@H]1C(=O)N[C@@]2([C@@H](O)C3CCCCC3)C(=O)O[C@@]12C	–	–	–	–	–	–	–	–	–

SMILES	IC50 [5]	inhibition [1]	inhibition [2]	inhibition [3]	inhibition [4]	EC50 [6]	inhibition [7]	inhibition [8]	inhibition [9]	inhibition [10]
C[C@@]12OC(=O)[C@]1([C@@H](O)C1CCCCC1)NC(=O)[C@@H]2CCCl	23 nM	Active	Active	Active	Active	10 nM	–	–	–	–
C[C@@]12OC(=O)[C@]1([C@@H](O)C1CCCCC1)NC(=O)[C@@H]2CCCCl	50 nM	Active	Active	–	–	90 nM	inactive	inactive	inactive	inactive
C[C@@]12OC(=O)[C@]1([C@@H](O)[C@@H]1C=CCCC1)NC(=O)[C@@H]2CCCl [MARIZOMIB]	22 nM	Active	Active	Active	Active	–	–	–	–	–
